Experiments:
[1] = system: Pancreas; assay: Biodistribution in iv dosed rat pancreas after 60 mins; type: ADME, organism-based; settings: in vivo, 1 h
[2] = system: Brain; assay: Biodistribution in iv dosed rat brain after 240 mins; type: ADME, organism-based; settings: in vivo, 4 h
Method in brief: (§1)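 [18F]-labeled tracer was given to rats under isoflurane anesthesia: 0.2 ml sterile water with 1 mg/mL BSA and 10–100 μCi, into the femoral vein. Three rats per group. Animals were killed by cervical dislocation under anesthesia at the stated time. Organs were removed, weighed and counted. Uptake was calculated as percent dose against a 1% aliquot of the injected dose counted alongside.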

[3] = system: Striatum; assay: Biodistribution in iv dosed rat striatum assessed as radioactivity after 2 mins; type: ADME, organism-based; settings: in vivo
[4] = system: Nucleic Acid; assay: Ratio of drug level in cortex to cerebellum in rat assessed as radioactivity after 2 mins; type: ADME, tissue-based; settings: in vivo
[5] = system: Bone; assay: Biodistribution in iv dosed rat bone after 60 mins; type: ADME, organism-based, Bone element; settings: in vivo, 1 h; method in brief: as §1
[6] = system: Kidney; assay: Biodistribution in iv dosed rat kidney after 30 mins; type: ADME, organism-based; settings: in vivo, 0.5 h; method in brief: as §1
[7] = system: Nucleic Acid; assay: Ratio of drug level in cortex to cerebellum in rat assessed as radioactivity after 30 mins; type: ADME, tissue-based; settings: in vivo, 0.5 h
Method in brief: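 Groups of three normal rats under isoflurane received the [18F] tracer (10–100 μCi in 0.2 ml sterile water containing 1 mg/mL BSA) into the femoral vein. They were killed by cervical dislocation under anesthesia at the stated time. Cortex, striatum, hippocampus, hypothalamus and cerebellum were dissected, weighed and gamma-counted. %dose/g was set against a 100-fold diluted dose aliquot, and each region was divided by cerebellum.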

[8] = system: Nucleic Acid; assay: Ratio of drug level in striatum to cerebellum in rat assessed as radioactivity after 60 mins; type: ADME, tissue-based; settings: in vivo, 1 h
[9] = system: Liver; assay: Biodistribution in iv dosed rat liver after 120 mins; type: ADME, organism-based; settings: in vivo, 2 h; method in brief: as §1
[10] = system: Pancreas; assay: Biodistribution in iv dosed rat pancreas after 2 mins; type: ADME, organism-based; settings: in vivo
[11] = system: Lung; assay: Biodistribution in iv dosed rat lungs after 2 mins; type: ADME, organism-based; settings: in vivo; method in brief: as §1
[12] = system: Pancreas; assay: Biodistribution in iv dosed rat pancreas after 30 mins; type: ADME, organism-based; settings: in vivo, 0.5 h
Method in brief: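 Rats, 3 per group, under isoflurane. ¹⁸F tracer (10–100 μCi) in 0.2 ml sterile water with 1 mg/mL BSA injected into the femoral vein. Killed by cervical dislocation under anesthesia at the stated time. Organs removed, weighed and counted. % dose/organ calculated against counts of a 1% diluted aliquot of the injected dose.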

[13] = system: Brain; assay: Biodistribution in iv dosed rat brain after 120 mins; type: ADME, organism-based; settings: in vivo, 2 h; method in brief: as §1
[14] = system: Muscle tissue; assay: Biodistribution in iv dosed rat muscle after 240 mins; type: ADME, organism-based; settings: in vivo, 4 h; method in brief: as §1
[15] = system: Nucleic Acid; assay: Ratio of drug level in hippocampus to cerebellum in rat assessed as radioactivity after 60 mins; type: ADME, tissue-based; settings: in vivo, 1 h
[16] = system: Spleen; assay: Biodistribution in iv dosed rat spleen after 60 mins; type: ADME, organism-based; settings: in vivo, 1 h
[17] = system: Liver; assay: Biodistribution in iv dosed rat liver after 240 mins; type: ADME, organism-based; settings: in vivo, 4 h; method in brief: as §1
[18] = system: Pancreas; assay: Biodistribution in iv dosed rat pancreas after 120 mins; type: ADME, organism-based; settings: in vivo, 2 h; method in brief: as §1
[19] = system: Nucleic Acid; assay: Ratio of drug level in hypothalamus to cerebellum in rat after 2 mins; type: ADME, tissue-based; settings: in vivo
[20] = system: Nucleic Acid; assay: Ratio of drug level in hypothalamus to cerebellum in rat after 120 mins; type: ADME, tissue-based; settings: in vivo, 2 h
Method in brief: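 Rats, 3 per group, given ¹⁸F tracer (10–100 μCi, 0.2 ml sterile water with 1 mg/mL BSA) into the femoral vein under isoflurane. Brain regions, including hypothalamus, striatum and cerebellum, dissected, weighed and counted. % dose/g calculated against a 1% diluted aliquot of the dose. Region/cerebellum ratio is region %dose/g divided by cerebellum %dose/g. SD of the ratio propagated from both means and SDs.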

[21] = system: Pancreas; assay: Biodistribution in iv dosed rat pancreas after 240 mins; type: ADME, organism-based; settings: in vivo, 4 h
[22] = system: Bone; assay: Biodistribution in iv dosed rat bone after 2 mins; type: ADME, organism-based, Bone element; settings: in vivo; method in brief: as §1
[23] = system: Nucleic Acid; assay: Ratio of drug level in striatum to cerebellum in rat after 360 mins; type: ADME, tissue-based; settings: in vivo, 6 h
[24] = system: Zone of skin; assay: Biodistribution in iv dosed rat skin after 360 mins; type: ADME, organism-based; settings: in vivo, 6 h
[25] = system: Liver; assay: Biodistribution in iv dosed rat liver after 360 mins; type: ADME, organism-based; settings: in vivo, 6 h; method in brief: as §1
[26] = system: Nucleic Acid; assay: Ratio of drug level in cortex to cerebellum in rat after 360 mins; type: ADME, tissue-based; settings: in vivo, 6 h
[27] = system: Spleen; assay: Biodistribution in iv dosed rat spleen after 360 mins; type: ADME, organism-based; settings: in vivo, 6 h
[28] = system: Bone; assay: Biodistribution in iv dosed rat bone after 360 mins; type: ADME, organism-based, Bone element; settings: in vivo, 6 h; method in brief: as §1
[29] = system: Kidney; assay: Biodistribution in iv dosed rat kidney after 360 mins; type: ADME, organism-based; settings: in vivo, 6 h; method in brief: as §1
[30] = system: Heart; assay: Biodistribution in iv dosed rat heart after 360 mins; type: ADME, organism-based; settings: in vivo, 6 h; method in brief: as §1
[31] = system: Brain; assay: Biodistribution in iv dosed rat brain after 360 mins; type: ADME, organism-based; settings: in vivo, 6 h; method in brief: as §1
[32] = system: Lung; assay: Biodistribution in iv dosed rat lung after 360 mins; type: ADME, organism-based; settings: in vivo, 6 h; method in brief: as §1
[33] = system: Muscle tissue; assay: Biodistribution in iv dosed rat muscle after 360 mins; type: ADME, organism-based; settings: in vivo, 6 h; method in brief: as §1
[34] = system: Nucleic Acid; assay: Ratio of drug level in hippocampus to cerebellum in rat after 360 mins; type: ADME, tissue-based; settings: in vivo, 6 h
[35] = system: Nucleic Acid; assay: Ratio of drug level in hypothalamus to cerebellum in rat after 360 mins; type: ADME, tissue-based; settings: in vivo, 6 h
[36] = system: Blood; assay: Biodistribution in iv dosed rat blood after 360 mins; type: ADME, organism-based; settings: in vivo, 6 h; method in brief: as §1

| Structure (SMILES) | Drug uptake [2] | Drug uptake [3] | Ratio [4] | Drug uptake [5] | Drug uptake [6] | Ratio [7] | Ratio [8] | Drug uptake [9] | Drug uptake [11] | Drug uptake [13] | Drug uptake [14] | Ratio [15] | Drug uptake [16] | Drug uptake [17] | Ratio [19] | Ratio [20] | Drug uptake [22] | other results |
| --- | --- | --- | --- | --- | --- | --- | --- | --- | --- | --- | --- | --- | --- | --- | --- | --- | --- | --- |
| CN(C)Cc1cc(OCC[18F])ccc1Sc1ccccc1N | 0.18 %ID | 1.01 % ID/g | 1.53 | 4.87 %ID | 4.56 %ID | 3.26 | 3.87 | 7.68 %ID | 13.21 %ID | 0.63 %ID | 2.28 %ID | 3.75 | 0.35 %ID | 2.26 %ID | 1.28 | 7.83 | 8.67 %ID | Drug uptake [1]: 0.19 %ID; Drug uptake [10]: 0.92 %ID; Drug uptake [12]: 0.24 %ID; Drug uptake [18]: 0.08 %ID; Drug uptake [21]: 0.04 %ID |
| CN(C)Cc1cc(OCC[18F])ccc1Sc1ccc(Br)cc1N | 1.57 %ID | 1.02 % ID/g | 1.45 | 8.53 %ID | 2.85 %ID | 1.95 | 2.76 | 2.85 %ID | 10.3 %ID | 2.16 %ID | 8.37 %ID | 2.21 | 0.68 %ID | 2.13 %ID | 0.95 | 3.7 | 9.88 %ID | Ratio [23]: 3.8; Drug uptake [24]: 6.52 %ID; Drug uptake [25]: 1.86 %ID; Ratio [26]: 3.2; Drug uptake [27]: 0.29 %ID; Drug uptake [28]: 15.3 %ID; Drug uptake [29]: 1.13 %ID; Drug uptake [30]: 0.13 %ID; Drug uptake [31]: 1.36 %ID; Drug uptake [32]: 1.89 %ID; Drug uptake [33]: 8.98 %ID; Ratio [34]: 3.08; Ratio [35]: 4.32; Drug uptake [36]: 4.75 %ID |

Source: ChEMBL document CHEMBL1138354, “2-(2'-((dimethylamino)methyl)-4'-(fluoroalkoxy)-phenylthio)benzenamine derivatives as serotonin transporter imaging agents” (J Med Chem, 2007)
